From ChEMBL document CHEMBL3525976, “An unusual metabolic pathway of sipoglitazar, a novel antidiabetic agent: cytochrome P450-catalyzed oxidation of sipoglitazar acyl glucuronide” (Drug Metab Dispos, 2012)

Experiments:
[1] = Chemical stability of the compound in potassium phosphate buffer at pH 7.4 assessed as formation of sipoglitazar at 10 uM up to 4 hrs; format: physicochemical; settings: pH 7.4, 4 h
Outline: (§1)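 [14C]glucuronide isomer (G1 or G2) at 10 μmol/L final, incubated at 37°C in 50 mmol/L potassium phosphate buffer (pH 7.4), acetate buffer (pH 4.4), rat bile or human plasma. Samples taken at 0, 5, 30 min and 1, 2, 4 h (G1) or 0, 1, 2, 4 h (G2). Reaction stopped with equal-volume acetonitrile and centrifuged. Supernatant analysed by radio-HPLC. Each species reported as % of total radioactivity.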

[2] = Drug level in human hepatic microsomes treated with 100 uM of [14C]Sipoglitazar after 4 hrs by HPLC analysis in presence of UDPGA; format: ADME, Liver
Outline: (§2)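 Preparative glucuronidation: [14C]sipoglitazar 100 μmol/L with human liver microsomes (2 mg protein/mL) and UDPGA 5 mmol/L, 37°C, 4 h. Supernatant concentrated under nitrogen, then separated by radio-HPLC on ODS columns at 40°C or 4°C with acetonitrile/water/TFA gradient to resolve the glucuronide isomers.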

Plasma [3] = test: Stability of the compound in human plasma assessed as formation of sipoglitazar at 10 uM up to 4 hrs; format: ADME, cell-free; outline: as §1
[4] = Chemical stability of the compound in acetate buffer at pH 4.4 at 10 uM up to 4 hrs; format: physicochemical; settings: pH 4.4, 4 h; outline: as §1
[5] = Stability of the compound in rat bile assessed as formation of sipoglitazar at 10 uM up to 4 hrs; format: ADME, tissue-based; outline: as §1
[6] = Drug metabolism in human hepatic microsomes assessed as formation of sipoglitazar at 10 uM after 10 mins by HPLC analysis in presence of NADPH; format: ADME, Liver, Microsome
Outline: (§3)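 Human liver microsomes (1 mg protein/mL), 10 μmol/L [14C]glucuronide isomer, 5 mmol/L MgCl2, with or without NADPH-generating system (5 mmol/L G6P, 0.5 mmol/L β-NADP+, 1.5 U/mL G6PDH) in 50 mmol/L KPB. Incubated 37°C, 10 min. Acetonitrile quench, then radio-HPLC.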

[7] = Drug level in human hepatic microsomes treated with 10 uM of [14C]Sipoglitazar after 6 hrs by LC-MS and LC-MS/MS analysis in presence of NADPH and UDPGA; format: ADME, Liver
[8] = Drug level in human hepatic microsomes treated with 10 uM of [14C]Sipoglitazar after 6 hrs by LC-MS and LC-MS/MS analysis in presence of UDPGA; format: ADME, Liver
Hepatocyte = test: Drug level in cryopreserved primary human hepatocytes treated with 10 uM of [14C]Sipoglitazar after 6 hrs by LC-MS and LC-MS/MS analysis; format: ADME, cell-based
Outline: (§4)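 Cryopreserved human hepatocytes suspended in DMEM at 3 x 10⁵ viable cells/well with 10 μmol/L [14C]sipoglitazar, 37°C, 6 h. Stopped with acetonitrile and centrifuged; supernatant run on radio-HPLC (ODS column, acetonitrile/water/TFA gradient). Metabolites expressed as % of total radioactivity. Means of duplicates.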

[9] = Drug level in human hepatic microsomes treated with 10 uM of [14C]Sipoglitazar after 6 hrs by LC-MS and LC-MS/MS analysis in presence of NADPH; format: ADME, Liver
Cytochrome P450 2C8 = molecular target: T1, Cytochrome P450 2C8 (Homo sapiens, UniProt P10632); test: Drug metabolism in […] assessed as CYP2C8-mediated formation of 3-(3-hydroxy-1-{4-[(2-phenyl-1,3-thiazol-4-yl)methoxy]benzyl}-1H-pyrazol-4-yl)propanoic acid at 10 uM after 15 mins by HPLC analysis in presence of NADPH; settings: 0.25 h
T1 sequence (P10632 whole entry): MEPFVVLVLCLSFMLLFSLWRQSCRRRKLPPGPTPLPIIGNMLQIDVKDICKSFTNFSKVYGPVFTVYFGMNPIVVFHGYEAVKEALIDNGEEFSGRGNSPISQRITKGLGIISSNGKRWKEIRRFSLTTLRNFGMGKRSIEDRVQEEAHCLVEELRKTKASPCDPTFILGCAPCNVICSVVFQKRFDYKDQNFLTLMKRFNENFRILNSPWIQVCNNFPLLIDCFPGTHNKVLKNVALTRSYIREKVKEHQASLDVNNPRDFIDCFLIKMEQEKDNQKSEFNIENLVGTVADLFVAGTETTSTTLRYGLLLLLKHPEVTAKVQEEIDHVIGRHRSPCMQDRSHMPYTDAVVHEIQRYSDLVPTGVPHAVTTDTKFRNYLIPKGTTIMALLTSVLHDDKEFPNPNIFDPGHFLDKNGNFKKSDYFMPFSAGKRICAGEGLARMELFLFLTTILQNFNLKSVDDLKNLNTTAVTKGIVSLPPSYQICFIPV
Outline: (§5)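 Recombinant CYP-expressing microsomes (80 pmol P450/mL) with 10 μmol/L [14C]glucuronide substrate, 5 mmol/L MgCl2 and NADPH-generating system (5 mmol/L glucose-6-phosphate, 0.5 mmol/L β-NADP+, 1.5 U/mL G6PDH) in 50 mmol/L KPB or Tris-HCl pH 7.4. Incubated 37°C, 15 min. Deethylated product quantified by radio-HPLC. Means of duplicates.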

[10] = Stability of the compound in rat bile assessed as formation of alpha-2-O-acyl glucuronide conjugate of sipoglitazar at 10 uM up to 4 hrs; format: ADME, tissue-based; outline: as §1
[11] = Drug metabolism in human hepatic microsomes assessed as formation of 3-(3-hydroxy-1-{4-[(2-phenyl-1,3-thiazol-4-yl)methoxy]benzyl}-1H-pyrazol-4-yl)propanoic acid at 10 uM after 10 mins by HPLC analysis in presence of NADPH; format: ADME, Liver, Microsome; outline: as §3
Plasma [12] = test: Stability of the compound in human plasma assessed as formation of alpha-2-O-acyl glucuronide conjugate of sipoglitazar at 10 uM up to 4 hrs; format: ADME, cell-free; outline: as §1
Cytochrome P450 2B6 = molecular target: T2, Cytochrome P450 2B6 (Homo sapiens, UniProt P20813); test: Drug metabolism in […] assessed as CYP2B6-mediated formation of 3-(3-hydroxy-1-{4-[(2-phenyl-1,3-thiazol-4-yl)methoxy]benzyl}-1H-pyrazol-4-yl)propanoic acid at 10 uM after 15 mins by HPLC analysis in presence of NADPH; settings: 0.25 h; outline: as §5
T2 sequence (P20813 whole entry): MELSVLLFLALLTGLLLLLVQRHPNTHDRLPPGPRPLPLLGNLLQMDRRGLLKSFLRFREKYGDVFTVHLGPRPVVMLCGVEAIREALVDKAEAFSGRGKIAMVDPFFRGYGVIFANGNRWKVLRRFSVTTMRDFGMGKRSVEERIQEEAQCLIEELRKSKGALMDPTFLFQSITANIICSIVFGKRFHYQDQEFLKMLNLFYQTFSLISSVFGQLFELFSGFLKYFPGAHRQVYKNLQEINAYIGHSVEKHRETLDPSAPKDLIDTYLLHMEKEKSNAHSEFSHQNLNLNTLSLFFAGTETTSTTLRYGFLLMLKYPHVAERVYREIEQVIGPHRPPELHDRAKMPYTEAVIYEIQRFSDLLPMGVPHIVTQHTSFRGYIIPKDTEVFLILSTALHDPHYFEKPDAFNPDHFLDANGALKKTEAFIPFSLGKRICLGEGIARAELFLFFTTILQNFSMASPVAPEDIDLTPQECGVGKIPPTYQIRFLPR

Cytochrome P450 2E1 = Cytochrome P450 2E1 (Homo sapiens, UniProt P05181); test: Drug metabolism in […] assessed as CYP2E1-mediated formation of 3-(3-hydroxy-1-{4-[(2-phenyl-1,3-thiazol-4-yl)methoxy]benzyl}-1H-pyrazol-4-yl)propanoic acid at 10 uM after 15 mins by HPLC analysis in presence of NADPH; settings: 0.25 h; outline: as §5
Chain of Cytochrome P450 2E1 (P05181 whole entry): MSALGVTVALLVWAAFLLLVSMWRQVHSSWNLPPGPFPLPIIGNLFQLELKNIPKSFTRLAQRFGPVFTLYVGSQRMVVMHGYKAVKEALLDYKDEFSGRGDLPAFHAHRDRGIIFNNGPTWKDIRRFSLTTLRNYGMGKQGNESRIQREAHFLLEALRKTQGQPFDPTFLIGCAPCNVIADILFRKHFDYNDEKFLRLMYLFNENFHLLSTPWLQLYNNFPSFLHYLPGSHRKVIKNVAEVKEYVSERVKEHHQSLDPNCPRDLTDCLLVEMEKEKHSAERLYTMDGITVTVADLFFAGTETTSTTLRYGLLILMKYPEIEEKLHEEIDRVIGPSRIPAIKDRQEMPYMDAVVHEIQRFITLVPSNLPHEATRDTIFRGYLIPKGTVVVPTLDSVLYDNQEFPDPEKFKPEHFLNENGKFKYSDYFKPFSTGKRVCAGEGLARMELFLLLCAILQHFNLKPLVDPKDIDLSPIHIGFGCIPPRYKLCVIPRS

[13] = Chemical stability of the compound in potassium phosphate buffer at pH 7.4 assessed as formation of alpha-2-O-acyl glucuronide conjugate of sipoglitazar at 10 uM up to 4 hrs; format: physicochemical; settings: pH 7.4, 4 h; outline: as §1
[14] = Drug metabolism in human hepatic microsomes assessed as formation of 3-[3-ethoxy-1-(4-hydroxybenzyl)-1H-pyrazol-4-yl]propanoic acid] at 10 uM after 6 hrs by LC-MS and LC-MS/MS analysis in presence of NADPH and UDPGA; format: ADME, Liver, Microsome
[15] = Drug metabolism in human hepatic microsomes assessed as elimination of compound at 10 uM after 30 mins by LC-MS and LC-MS/MS analysis in presence of gemfibrozil, NADPH and UDPGA; format: ADME, Liver, Microsome; settings: 0.5 h
Outline: (§6)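 Human liver microsomes (0.5 mg protein/mL), 10 μmol/L [14C]sipoglitazar, 5 mmol/L MgCl2, alamethicin 50 μg/mL and UDPGA 5 mmol/L, with or without NADPH-generating system. Gemfibrozil added at 0, 10, 30, 100 or 300 μmol/L final, in 50 mmol/L KPB pH 7.4. Incubated 37°C, 30 min. Acetonitrile quench, then radio-HPLC.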

[16] = Drug metabolism in human hepatic microsomes assessed as formation of 3-(3-hydroxy-1-{4-[(2-phenyl-1,3-thiazol-4-yl)methoxy]benzyl}-1H-pyrazol-4-yl)propanoic acid at 10 uM after 1 hr by LC-MS and LC-MS/MS analysis in presence of NADPH
[17] = Drug metabolism in cryopreserved primary human hepatocytes assessed as formation of 3-[3-ethoxy-1-(4-hydroxybenzyl)-1H-pyrazol-4-yl]propanoic acid] at 10 uM after 6 hrs by LC-MS and LC-MS/MS analysis; format: ADME, cell-based, Hepatocyte; outline: as §4
[18] = Drug metabolism in cryopreserved primary human hepatocytes assessed as formation of 3-(3-hydroxy-1-{4-[(2-phenyl-1,3-thiazol-4-yl)methoxy]benzyl}-1H-pyrazol-4-yl)propanoic acid at 10 uM after 6 hrs by LC-MS and LC-MS/MS analysis; format: ADME, cell-based, Hepatocyte; outline: as §4
[19] = Drug metabolism in human hepatic microsomes assessed as formation of 3-[3-ethoxy-1-(4-hydroxybenzyl)-1H-pyrazol-4-yl]propanoic acid] at 10 uM after 1 hr by LC-MS and LC-MS/MS analysis in presence of NADPH
[20] = Drug metabolism in human hepatic microsomes assessed as formation of 3-(3-hydroxy-1-{4-[(2-phenyl-1,3-thiazol-4-yl)methoxy]benzyl}-1H-pyrazol-4-yl)propanoic acid at 10 uM after 30 mins by LC-MS and LC-MS/MS analysis in presence of gemfibrozil, NADPH and UDPGA; format: ADME, Liver, Microsome; settings: 0.5 h; outline: as §6
[21] = Drug metabolism in human hepatic microsomes assessed as formation of alpha-2-O-acyl glucuronide conjugate of sipoglitazar at 100 uM after 4 hrs by HPLC analysis in presence of UDPGA; format: ADME, Liver, Microsome; outline: as §2
[22] = Drug metabolism in human hepatic microsomes assessed as formation of 3-[3-ethoxy-1-(4-hydroxybenzyl)-1H-pyrazol-4-yl]propanoic acid] at 10 uM after 30 mins by LC-MS and LC-MS/MS analysis in presence of gemfibrozil, NADPH and UDPGA; format: ADME, Liver, Microsome; settings: 0.5 h; outline: as §6
[23] = Drug metabolism in human hepatic microsomes assessed as elimination of compound at 10 uM after 30 mins by LC-MS and LC-MS/MS analysis in presence of gemfibrozil and UDPGA; format: ADME, Liver, Microsome; settings: 0.5 h; outline: as §6
[24] = Drug metabolism in human hepatic microsomes assessed as formation of 3-(3-hydroxy-1-{4-[(2-phenyl-1,3-thiazol-4-yl)methoxy]benzyl}-1H-pyrazol-4-yl)propanoic acid at 10 uM after 6 hrs by LC-MS and LC-MS/MS analysis in presence of NADPH and UDPGA; format: ADME, Liver, Microsome
[25] = Drug metabolism in human hepatic microsomes assessed as formation of beta-1-O-acyl glucuronide conjugate of sipoglitazar at 100 uM after 4 hrs by HPLC analysis in presence of UDPGA; format: ADME, Liver, Microsome; outline: as §2
[26] = Drug metabolism in human hepatic microsomes assessed as beta-1-O-acyl glucuronide conjugate of sipoglitazar formation at 10 uM after 30 mins by LC-MS and LC-MS/MS analysis in presence of gemfibrozil and UDPGA; format: ADME, Liver, Microsome; settings: 0.5 h; outline: as §6

Stability [1] | Drug metabolism [2] | Stability (Plasma [3]) | Stability [4] | Stability [5] | Drug metabolism [6] | Drug metabolism [7] | Drug metabolism [8] | Drug metabolism (Hepatocyte) | Drug metabolism [9] | Compound | other results
 |  |  |  |  |  | metabolite_detected | metabolite_detected | metabolite_detected | metabolite_detected | CCOc1nn(Cc2ccc(O)cc2)cc1CCC(=O)O | 
Unstable | metabolite_detected | Unstable | Stable | Unstable | metabolite_detected |  |  |  |  | CCOc1nn(Cc2ccc(OCc3csc(-c4ccccc4)n3)cc2)cc1CCC(=O)O[C@@H]1O[C@H](C(=O)O)[C@@H](O)[C@H](O)[C@H]1O | Drug metabolism (Cytochrome P450 2C8): metabolite_detected; Stability [10]: Unstable; Drug metabolism [11]: metabolite_detected; Stability (Plasma [12]): Unstable; Drug metabolism (Cytochrome P450 2B6): metabolite_not_detected; Drug metabolism (Cytochrome P450 2E1): metabolite_not_detected; Stability [13]: Unstable

Further lines, the compound ahead of its results:

Compound | Stability [1] | Drug metabolism [2] | Stability (Plasma [3]) | Stability [4] | Stability [5] | Drug metabolism [6] | Drug metabolism [7] | Drug metabolism [8] | Drug metabolism (Hepatocyte) | Drug metabolism [9] | other results
CCOc1nn(Cc2ccc(OCc3csc(-c4ccccc4)n3)cc2)cc1CCC(=O)O[C@@H]1[C@@H](O)[C@H](O)[C@@H](C(=O)O)O[C@@H]1O | Unstable | metabolite_detected | Unstable | Stable | Unstable | metabolite_detected |  |  |  |  | 
O=C(O)CCc1cn(Cc2ccc(OCc3csc(-c4ccccc4)n3)cc2)nc1O |  |  |  |  |  |  | metabolite_detected | metabolite_detected | metabolite_detected | metabolite_detected | 
CCOc1nn(Cc2ccc(OCc3csc(-c4ccccc4)n3)cc2)cc1CCC(=O)O [SIPOGLITAZAR] |  |  |  |  |  |  |  |  |  |  | Drug metabolism [14]: metabolite_detected; Drug metabolism [15]: metabolite_not_detected; Drug metabolism [16]: metabolite_detected; Drug metabolism [17]: metabolite_detected; Drug metabolism [18]: metabolite_detected; Drug metabolism [19]: metabolite_detected; Drug metabolism [20]: metabolite_not_detected; Drug metabolism [21]: metabolite_detected; Drug metabolism [22]: metabolite_not_detected; Drug metabolism [23]: metabolite_not_detected; Drug metabolism [24]: metabolite_detected; Drug metabolism [25]: metabolite_detected; Drug metabolism [26]: metabolite_not_detected
